Values after ≈ are worked out from the molar mass of the structure shown.
Key:
[1] = tested on: P. falciparum (W2); experiment: in vitro antimalarial activity, plasmodial LDH; type: cell-based, Plasmodium falciparum; settings: Plasmodium falciparum, W2, 72 h, read-out: P. falciparum (W2) IC50, CQ-resistant W2 strain, 72 h
Outline: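 P. falciparum-infected erythrocytes (2% parasitemia, 2% hematocrit) in RPMI 1640 with 10% human serum and 60 μg/mL amikacin. Exposed to test compound dilutions for 72 h at 37 °C under 90% N2/5% O2/5% CO2. LDH measured with Malstat reagent (30 min, room temperature), then NBT/PES for 1 h in the dark, stopped with 5% acetic acid, read at 650 nm. IC50 from dose-response curves.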

[2] = tested on: C. albicans ATCC90028; experiment: in vitro antifungal activity; type: cell-based, Candida albicans; settings: Candida albicans; for IC50: ATCC90028, read-out: C. albicans IC50; for MFC: ATCC90028, read-out: C. albicans MFC; for MIC: ATCC90028, read-out: C. albicans MIC
Outline: (§1)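 Modified NCCLS broth method in Sabouraud dextrose. Inoculum set by OD630 to 1.5 × 10^3 CFU/mL. Test compound serially diluted in 20% DMSO/saline, duplicate wells, up to 20 μg/mL. Incubated 70–74 h at 35 °C; 530 nm read before and after. IC50 is 50% growth inhibition; MIC is no detectable growth. MFC from clear wells subcultured on agar. Amphotericin B control.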

[3] = tested on: C. neoformans ATCC90113; experiment: in vitro antifungal activity; type: cell-based, Cryptococcus neoformans; settings: Cryptococcus neoformans; for IC50: ATCC90113, read-out: C. neoformans IC50; for MFC: ATCC90113, read-out: C. neoformans MFC; for MIC: ATCC90113, read-out: C. neoformans MIC
Outline: as §1

[4] = tested on: A. fumigatus ATCC 90906; experiment: in vitro antifungal activity; type: cell-based, Aspergillus fumigatus; settings: Aspergillus fumigatus; for IC50: ATCC90906, read-out: A. fumigatus IC50; for MFC: ATCC90906, read-out: A. fumigatus MFC; for MIC: ATCC90906, read-out: A. fumigatus MIC
Outline: as §1

[5] = tested on: L. donovani promastigotes; experiment: in vitro antileishmanial activity, alamarBlue assay; type: cell-based, Leishmania donovani; settings: 48 h; for IC50: read-out: L. donovani IC50, promastigotes, 48 h
[6] = tested on: SA (ATCC29213); experiment: in vitro antibacterial activity; type: cell-based; settings: Staphylococcus aureus; for IC50: ATCC29213, read-out: IC50 (concentration that affords 50% growth inhibition), SA; for MBC: ATCC29213, read-out: MBC (minimum bactericidal concentration), SA; for MIC: ATCC29213, read-out: MIC, SA
Outline: (§2)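 Test compound serially diluted in 20% DMSO/saline and plated in duplicate, up to 20 μg/mL. Inoculum in cation-adjusted Mueller–Hinton broth, pH 7.3, set by OD630 to 5 × 10^5 CFU/mL. Incubated 16–20 h at 35 °C; 530 nm read before and after. IC50 is 50% growth inhibition; MIC is no detectable growth. MBC from clear wells subcultured on agar. Ciprofloxacin control.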

[7] = tested on: MRSA (ATCC33591); experiment: in vitro antibacterial activity; type: cell-based, methicillin-resistant Staphylococcus aureus; settings: Staphylococcus aureus, ATCC33591|MRSA, read-out: MIC, MRSA
Outline: as §2

[8] = tested on: M. intracellulare (ATCC23068); experiment: in vitro antibacterial activity, modified alamarBlue procedure; type: cell-based, Mycobacterium intracellulare; settings: Mycobacterium intracellulare; for IC50: ATCC23068, read-out: IC50 (concentration that affords 50% growth inhibition), M. intracellulare; for MBC: ATCC23068, read-out: MBC (minimum bactericidal concentration), M. intracellulare; for MIC: ATCC23068, read-out: MIC, M. intracellulare
Outline: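 Modified alamarBlue microplate method. Test compound serially diluted in 20% DMSO/saline, duplicate wells, up to 20 μg/mL. Inoculum 2.0 × 10^6 CFU/mL in Middlebrook 7H9 with OADC, pH 7.3, containing 5% alamarBlue. Incubated 70–74 h at 37 °C, 10% CO2; fluorescence 544ex/590em read before and after. MIC: no blue-to-pink change. MBC by subculturing blue wells on agar. Ciprofloxacin control.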

[9] = tested on: P. falciparum (D6); experiment: in vitro antimalarial activity, plasmodial LDH; type: cell-based, Plasmodium falciparum; settings: Plasmodium falciparum, D6, 72 h, read-out: P. falciparum (D6) IC50
[10] = tested on: SK-MEL, KB, BT-549, SK-OV-3, VERO and LLC-PK1 cells; experiment: cytotoxicity, neutral red uptake assay; type: cell-based, mammalian; settings: highest test concentration 4760 ng/mL
Outline: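 Cells seeded at 25 000/well and allowed 24 h to reach confluence. Test compound was then added and incubated 48 h. Viable cells were counted by a modified neutral red uptake method. The panel was four human cancer lines and two noncancerous mammalian kidney lines. Doxorubicin served as positive control and DMSO as negative control.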

| Compound | IC50 [1] | IC50 [2] | MFC [2] | MIC [2] | IC50 [3] | MFC [3] | MIC [3] | IC50 [4] | MFC [4] | MIC [4] | IC50 [6] | MBC [6] | MIC [6] | MIC [7] | IC50 [8] | MBC [8] | MIC [8] | IC50 [9] | cytotoxicity CTX [10] | other results |
| --- | --- | --- | --- | --- | --- | --- | --- | --- | --- | --- | --- | --- | --- | --- | --- | --- | --- | --- | --- | --- |
| C[C@@H]1CC[C@H]2[C@@H](C)C(=O)O[C@@H]3O[C@@]4(C)CC[C@@H]1[C@]32OO4 [ART, artemisinin, reference compound] | 0.009 µg/mL (≈ 0.0319 µM) |  |  |  |  |  |  |  |  |  |  |  |  |  |  |  |  |  |  |  |
| C[C@@H]1[C@H](O)[C@@H](C)/C=C/C=C/C=C/C=C/C=C/C=C/C=C/[C@H](O[C@@H]2O[C@H](C)[C@@H](O)[C@H](N)[C@@H]2O)C[C@@H]2O[C@](O)(C[C@@H](O)C[C@@H](O)[C@H](O)CC[C@@H](O)C[C@@H](O)CC(=O)O[C@H]1C)C[C@H](O)[C@H]2C(=O)O [amphotericin B (AMP), amphotericin B, reference compound] |  | 0.17 µg/mL (≈ 0.184 µM) | 1.25 µg/mL (≈ 1.35 µM) | 0.63 µg/mL (≈ 0.682 µM) | 0.3 µg/mL (≈ 0.325 µM) | 0.63 µg/mL (≈ 0.682 µM) | 0.63 µg/mL (≈ 0.682 µM) | 0.68 µg/mL (≈ 0.736 µM) | 2.5 µg/mL (≈ 2.71 µM) | 1.25 µg/mL (≈ 1.35 µM) |  |  |  |  |  |  |  |  |  | IC50 ([5]; Leishmania donovani): 0.1 µg/mL (≈ 0.108 µM); IC90 ([5]; Leishmania donovani, read-out: L. donovani IC90, promastigotes, 48 h): 0.3 µg/mL (≈ 0.325 µM) |
| O=C(O)c1cn(C2CC2)c2cc(N3CCNCC3)c(F)cc2c1=O [ciprofloxacin, reference compound] |  |  |  |  |  |  |  |  |  |  | 0.13 µg/mL (≈ 0.392 µM) | 1 µg/mL (≈ 3.02 µM) | 0.5 µg/mL (≈ 1.51 µM) | 0.25 µg/mL (≈ 0.754 µM) | 0.28 µg/mL (≈ 0.845 µM) | 1 µg/mL (≈ 3.02 µM) | 0.5 µg/mL (≈ 1.51 µM) |  |  |  |
| CCCCOc1c(OC)cc(NC(C)CCCN)c2nc(C(C)(C)C)ccc12 (stereo not shown) [compound 45, N^4-(5-Butoxy-2-tert-butyl-6-methoxyquinolin-8-yl)pentane-1,4-diamine] | 3.3 µg/mL (≈ 8.51 µM) | > 20 µg/mL | > 20 µg/mL | > 20 µg/mL | > 20 µg/mL | > 20 µg/mL | > 20 µg/mL | > 20 µg/mL | > 20 µg/mL | > 20 µg/mL | > 20 µg/mL | > 20 µg/mL | > 20 µg/mL | > 20 µg/mL | > 20 µg/mL | > 20 µg/mL | > 20 µg/mL | > 4.76 µg/mL | NC (NC, not cytotoxic up to 4760 ng/mL (4.76 μg/mL)) |  |
| CCCCOc1c(OC)cc(NC(C)CCCNC(=O)C(N)CCCCN)c2nc(C(C)(C)C)ccc12 (stereo not shown) [compound 90, 2,6-Diamino-N-(4-(5-butoxy-2-tert-butyl-6-methoxyquinolin-8-ylamino)pentyl)-hexanamide] | 2.9 µg/mL (≈ 5.62 µM) | > 20 µg/mL | > 20 µg/mL | > 20 µg/mL | > 20 µg/mL | > 20 µg/mL | > 20 µg/mL | > 20 µg/mL | > 20 µg/mL | > 20 µg/mL | > 20 µg/mL | > 20 µg/mL | > 20 µg/mL | > 20 µg/mL | > 20 µg/mL | > 20 µg/mL | > 20 µg/mL | 4.7 µg/mL (≈ 9.11 µM) | NC (NC, not cytotoxic up to 4760 ng/mL (4.76 μg/mL)) |  |
| CCCCOc1c(OC)cc(NC(C)CCCNC(=O)C(N)CCCN)c2nc(C(C)(C)C)ccc12 (stereo not shown) [compound 91, 2,5-Diamino-N-(4-(5-butoxy-2-tert-butyl-6-methoxyquinolin-8-ylamino)pentyl)-pentanamide] | 1.3 µg/mL (≈ 2.59 µM) | > 20 µg/mL | > 20 µg/mL | > 20 µg/mL | > 20 µg/mL | > 20 µg/mL | > 20 µg/mL | > 20 µg/mL | > 20 µg/mL | > 20 µg/mL | > 20 µg/mL | > 20 µg/mL | > 20 µg/mL | > 20 µg/mL | > 20 µg/mL | > 20 µg/mL | > 20 µg/mL | 2.8 µg/mL (≈ 5.58 µM) | NC (NC, not cytotoxic up to 4760 ng/mL (4.76 μg/mL)) |  |
| CCCCCOc1c(OC)cc(NC(C)CCCNC(=O)C(N)CCCN)c2nc(C(C)(C)C)ccc12 (stereo not shown) [compound 93, 2,5-Diamino-N-(4-(2-tert-butyl-6-methoxy-5-(pentyloxy)quinolin-8-ylamino)-pentyl)pentanamide] | 0.87 µg/mL (≈ 1.69 µM) | > 20 µg/mL | > 20 µg/mL | > 20 µg/mL | 10.1 µg/mL (≈ 19.6 µM) | > 20 µg/mL | > 20 µg/mL | > 20 µg/mL | > 20 µg/mL | > 20 µg/mL | > 20 µg/mL | > 20 µg/mL | > 20 µg/mL | > 20 µg/mL | 8.99 µg/mL (≈ 17.4 µM) | > 20 µg/mL | > 20 µg/mL | 1 µg/mL (≈ 1.94 µM) | NC (NC, not cytotoxic up to 4760 ng/mL (4.76 μg/mL)) |  |
| CCCCCCOc1c(OC)cc(NC(C)CCCNC(=O)C(N)CCCN)c2nc(C(C)(C)C)ccc12 (stereo not shown) [compound 100, 2,5-Diamino-N-(4-(2-tert-butyl-5-(hexyloxy)-6-methoxyquinolin-8-ylamino)-pentyl)pentanamide] | 0.73 µg/mL (≈ 1.38 µM) | > 20 µg/mL | > 20 µg/mL | > 20 µg/mL | > 20 µg/mL | > 20 µg/mL | > 20 µg/mL | > 20 µg/mL | > 20 µg/mL | > 20 µg/mL | > 20 µg/mL | > 20 µg/mL | > 20 µg/mL | > 20 µg/mL | 9.34 µg/mL (≈ 17.6 µM) | > 20 µg/mL | > 20 µg/mL | 0.86 µg/mL (≈ 1.62 µM) | NC (NC, not cytotoxic up to 4760 ng/mL (4.76 μg/mL)) |  |
| CCCCCCOc1c(OC)cc(NC(C)CCCNC(=O)C(N)CCCNC(=N)N)c2nc(C(C)(C)C)ccc12 (stereo not shown) [compound 101, 2-Amino-N-(4-(2-tert-butyl-5-(hexyloxy)-6-methoxyquinolin-8-ylamino)pentyl)-5-guanidinopentanamide] | 0.33 µg/mL (≈ 0.577 µM) | > 20 µg/mL | > 20 µg/mL | > 20 µg/mL | 14.3 µg/mL (≈ 25 µM) | > 20 µg/mL | > 20 µg/mL | > 20 µg/mL | > 20 µg/mL | > 20 µg/mL | 8.87 µg/mL (≈ 15.5 µM) | > 20 µg/mL | > 20 µg/mL | > 20 µg/mL | 18.4 µg/mL (≈ 32.2 µM) | > 20 µg/mL | 20 µg/mL (≈ 35 µM) | 0.8 µg/mL (≈ 1.4 µM) | NC (NC, not cytotoxic up to 4760 ng/mL (4.76 μg/mL)) |  |
| CCCCCCCOc1c(OC)cc(NC(C)CCCNC(=O)C(N)CCCCN)c2nc(C(C)(C)C)ccc12 (stereo not shown) [compound 109, 2,6-Diamino-N-(4-(2-tert-butyl-5-(heptyloxy)-6-methoxyquinolin-8-ylamino)-pentyl)hexanamide] | 0.68 µg/mL (≈ 1.22 µM) | > 20 µg/mL | > 20 µg/mL | > 20 µg/mL | > 20 µg/mL | > 20 µg/mL | > 20 µg/mL | > 20 µg/mL | > 20 µg/mL | > 20 µg/mL | > 20 µg/mL | > 20 µg/mL | > 20 µg/mL | > 20 µg/mL | > 20 µg/mL | > 20 µg/mL | > 20 µg/mL | 0.8 µg/mL (≈ 1.43 µM) | NC (NC, not cytotoxic up to 4760 ng/mL (4.76 μg/mL)) |  |
| N=C(N)c1ccc(OCCCCCOc2ccc(C(=N)N)cc2)cc1 [pentamidine, reference compound] |  |  |  |  |  |  |  |  |  |  |  |  |  |  |  |  |  |  |  | IC50 ([5]; Leishmania donovani): 1.4 µg/mL (≈ 4.11 µM); L. donovani IC50 ([5]; promastigotes): 1.1 µg/mL |

Reference: article PMC6045484 (ACS Omega, 2018)
